In general, IC50 refers to the concentration at which inhibition is half-maximal.

Experiment [1] has as its system HT-29. Briefly: Cytotoxicity against human HT-29 cells by MTT assay. It is filed as functional, cell-based. In outline: (§1)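 MTT assay on five human tumour lines: HT-29 colon carcinoma, HCT-8 ileocecal adenocarcinoma, Bel-7402 hepatoma, A549 non-small cell lung carcinoma and MCF-7 breast carcinoma.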
(In general: Tetrazolium dyes change colour on reduction, which living cells bring about.)

Experiment [2] deals with T1, DNA topoisomerase 1 (Homo sapiens) (UniProt P11387).
T1 sequence (whole entry): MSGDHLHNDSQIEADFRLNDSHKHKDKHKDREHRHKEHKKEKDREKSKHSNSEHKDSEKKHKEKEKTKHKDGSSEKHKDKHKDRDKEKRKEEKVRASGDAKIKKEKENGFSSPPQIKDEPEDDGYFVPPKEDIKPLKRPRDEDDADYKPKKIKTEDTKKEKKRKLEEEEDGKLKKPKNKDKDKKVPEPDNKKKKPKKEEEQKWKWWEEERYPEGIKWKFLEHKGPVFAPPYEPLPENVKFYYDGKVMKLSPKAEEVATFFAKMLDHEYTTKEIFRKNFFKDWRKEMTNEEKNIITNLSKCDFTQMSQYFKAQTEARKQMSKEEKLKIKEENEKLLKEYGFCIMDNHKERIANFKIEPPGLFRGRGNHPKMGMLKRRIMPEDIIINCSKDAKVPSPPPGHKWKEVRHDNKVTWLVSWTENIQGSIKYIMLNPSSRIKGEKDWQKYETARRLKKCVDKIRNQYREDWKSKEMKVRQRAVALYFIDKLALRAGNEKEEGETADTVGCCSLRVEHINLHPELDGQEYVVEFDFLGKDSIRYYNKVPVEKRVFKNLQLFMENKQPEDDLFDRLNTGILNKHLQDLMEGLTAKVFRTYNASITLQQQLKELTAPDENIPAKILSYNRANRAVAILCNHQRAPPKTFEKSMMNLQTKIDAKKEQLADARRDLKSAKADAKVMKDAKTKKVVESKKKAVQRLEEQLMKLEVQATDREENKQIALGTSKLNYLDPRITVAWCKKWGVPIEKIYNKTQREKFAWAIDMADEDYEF
Briefly: Inhibition of topoisomerase 1 assessed as conversion of supercoiled DNA to open circular DNA at 100 uM. In outline: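 A commercial TOPO I drug screening kit was used with a supercoiled plasmid DNA substrate. Activity was read as conversion of supercoiled DNA (Form I) to open circular DNA, with camptothecin as reference inhibitor.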

The next experiment has as its system Bel-7402. Put plainly: Cytotoxicity against human Bel7402 cells by MTT assay. Format: functional, cell-based. In outline:
as §1

The subject of experiment [3] is HT-29. Put plainly: Cell cycle arrest in human HT-29 cells assessed as accumulation of Sub-G1 phase at 20 uM after 24 hrs by flow cytometry relative to control. Format: functional. In outline:
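HT-29 cells were exposed for 24 h. Apoptosis was scored by flow cytometry as the percentage of cells in the Sub-G1 phase, compared against an untreated control group.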

Experiment [4] relates to HT-29. Briefly: Decrease in topoisomerase 1 expression in human HT-29 cells at 20 uM after 24 hrs relative to control. Format: functional, cell-based. The procedure, abridged: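 TOPO I protein level in HT-29 cells was probed after 24 h incubation by the common protocols with a commercial TOPO I antibody. Levels were compared with a control group.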
The next experiment relates to A549. Put plainly: Cytotoxicity against human A549 cells by MTT assay. Format: functional, cell-based. In outline: as §1
The subject of the next experiment is HCT-8. Put plainly: Cytotoxicity against human HCT8 cells by MTT assay. Format: functional, cell-based. The procedure, abridged:
as §1

In a further experiment the test system is MCF7. Put plainly: Cytotoxicity against human MCF7 cells by MTT assay. It is filed as functional, cell-based. The procedure, abridged: as §1

Each structure is given as a SMILES string. Active and inactive are the calls of the source. The rule behind the calls is not given here.

Regarding `CC(C)CC(NC(=O)Cn1c2ccccc2c2c3c(c4c5ccccc5[nH]c4c21)C(=O)N(C)C3=O)C(=O)N1CCN(C)CC1` (configuration not stated), the IC50 in the experiment with HT-29 [1] was 1.26 µM; in the experiment on Bel-7402 it was 2.23 µM; with A549, 1.84 µM; with HCT-8, above 10 µM; with MCF7 it was 1.94 µM. In addition, the outcome (in experiment [2]; in the experiment with HT-29 [4]) was Active. In addition, the Activity in the experiment with HT-29 [3] turned out to be 14.33%.
As for `CC(C)C(NC(=O)Cn1c2ccccc2c2c3c(c4c5ccccc5[nH]c4c21)C(=O)N(C)C3=O)C(=O)O` (configuration not stated), the IC50 in the experiment with HT-29 [1], with Bel-7402, in the experiment on A549, in the experiment on HCT-8 and in the experiment on MCF7 was above 10 µM in each case.
Take `CC(NC(=O)Cn1c2ccccc2c2c3c(c4c5ccccc5[nH]c4c21)C(=O)N(C)C3=O)C(=O)O` (configuration not stated): the IC50 in the experiment on HT-29 [1], in the experiment with Bel-7402, with A549, with HCT-8 and with MCF7 was above 10 µM throughout.
On to `CN1C(=O)c2c(c3c4ccccc4n(CC(=O)NCC(=O)O)c3c3[nH]c4ccccc4c23)C1=O`, for which the IC50 with HT-29 [1], with Bel-7402, with A549, in the experiment on HCT-8 and with MCF7 was above 10 µM in each case.
For `COC(=O)CNC(=O)Cn1c2ccccc2c2c3c(c4c5ccccc5[nH]c4c21)C(=O)N(C)C3=O`, the IC50 in the experiment with HT-29 [1] is 2.88 µM; in the experiment on Bel-7402, above 10 µM; in the experiment with A549, 2.13 µM; in the experiment with HCT-8 it was above 10 µM; in the experiment with MCF7, 2.23 µM.
As for `COC(=O)C(NC(=O)Cn1c2ccccc2c2c3c(c4c5ccccc5[nH]c4c21)C(=O)N(C)C3=O)C(C)C` (configuration not stated), the concentration for half-maximal inhibition (IC50) in the experiment on HT-29 [1], in the experiment on Bel-7402, with A549, in the experiment on HCT-8 and with MCF7 was above 10 µM each time.
In the case of `CCN1CCN(C(=O)C(Cc2ccccc2)NC(=O)Cn2c3ccccc3c3c4c(c5c6ccccc6[nH]c5c32)C(=O)N(C)C4=O)CC1` (configuration not stated), the IC50 was determined as 2.88 µM in the experiment with HT-29 [1]; 1.91 µM in the experiment on Bel-7402; 1.86 µM with A549; 1.09 µM in the experiment on HCT-8; 1.91 µM with MCF7. The outcome (in experiment [2]; in the experiment with HT-29 [4]) was Active. For the same compound, the Activity with HT-29 [3] is on record as 10.3%.
For `CC(C)CC(NC(=O)Cn1c2ccccc2c2c3c(c4c5ccccc5[nH]c4c21)C(=O)N(C)C3=O)C(=O)O` (configuration not stated), the IC50 with HT-29 [1], in the experiment on Bel-7402, with A549, with HCT-8 and in the experiment with MCF7 was above 10 µM in each case.
Take `COC(=O)C(CC(C)C)NC(=O)Cn1c2ccccc2c2c3c(c4c5ccccc5[nH]c4c21)C(=O)N(C)C3=O` (configuration not stated): the IC50 in the experiment with HT-29 [1], with Bel-7402, with A549, with HCT-8 and in the experiment on MCF7 was above 10 µM throughout.
Turning to `CC(NC(=O)Cn1c2ccccc2c2c3c(c4c5ccccc5[nH]c4c21)C(=O)N(C)C3=O)C(=O)N1CCOCC1` (configuration not stated), the IC50 in the experiment with HT-29 [1], in the experiment on Bel-7402, with A549, with HCT-8 and with MCF7 was above 10 µM in each case.
As to `COC(=O)C(C)NC(=O)Cn1c2ccccc2c2c3c(c4c5ccccc5[nH]c4c21)C(=O)N(C)C3=O` (configuration not stated), the IC50 in the experiment on HT-29 [1], with Bel-7402, in the experiment with A549, in the experiment with HCT-8 and in the experiment on MCF7 was above 10 µM in each case.
On to `CC(C)C(NC(=O)Cn1c2ccccc2c2c3c(c4c5ccccc5[nH]c4c21)C(=O)N(C)C3=O)C(=O)N1CCOCC1` (configuration not stated), for which the IC50 in the experiment with HT-29 [1] is 2.66 µM; with Bel-7402, above 10 µM; in the experiment with A549 it was 5.11 µM; with HCT-8, above 10 µM; in the experiment with MCF7, above 10 µM. Moreover, the result (in experiment [2]; in the experiment with HT-29 [4]) was Active. Also, the Activity in the experiment with HT-29 [3] is reported as 2.49%.
Regarding `COC(=O)C(Cc1ccccc1)NC(=O)Cn1c2ccccc2c2c3c(c4c5ccccc5[nH]c4c21)C(=O)N(C)C3=O` (configuration not stated), the IC50 in the experiment with HT-29 [1], in the experiment on Bel-7402, in the experiment with A549, with HCT-8 and with MCF7 was above 10 µM throughout.
For the compound `CCN1CCN(C(=O)C(CC(C)C)NC(=O)Cn2c3ccccc3c3c4c(c5c6ccccc6[nH]c5c32)C(=O)N(C)C4=O)CC1` (configuration not stated), the IC50 is 3.48 µM in the experiment on HT-29 [1]; above 10 µM with Bel-7402; 7.94 µM with A549; above 10 µM with HCT-8; 2.44 µM in the experiment on MCF7. Moreover, the outcome (in experiment [2]; with HT-29 [4]) was Active. Further, the Activity in the experiment with HT-29 [3] was 8.86%.
Consider `CN1C(=O)c2c(c3c4ccccc4n([C@@H]4O[C@H](CO)[C@@H](O)[C@H](O)[C@H]4O)c3c3[nH]c4ccccc4c23)C1=O`, for which the IC50 in the experiment with HT-29 [1] was 7.44 µM; in the experiment with Bel-7402, 6.68 µM; in the experiment with A549, above 10 µM; with HCT-8, above 10 µM; in the experiment with MCF7, above 10 µM.
As to `CN1C(=O)c2c(c3c4ccccc4n(CC(=O)NC(Cc4ccccc4)C(=O)O)c3c3[nH]c4ccccc4c23)C1=O` (configuration not stated), the 50% inhibitory concentration (IC50) in the experiment with HT-29 [1], in the experiment with Bel-7402, in the experiment on A549, in the experiment on HCT-8 and in the experiment with MCF7 was above 10 µM in each case.

(Values after ChEMBL document CHEMBL1154523, “Design and synthesis of N-methylmaleimide indolocarbazole bearing modified 2-acetamino acid moieties as Topoisomerase I inhibitors” (Bioorg Med Chem Lett, 2009).)
